Data: ChEMBL document CHEMBL1138317, “Antibacterial oxazolidinones possessing a novel C-5 side chain. (5R)-trans-3-[3-Fluoro-4- (1-oxotetrahydrothiopyran-4-yl)phenyl]-2- oxooxazolidine-5-carboxylic acid amide (PF-00422602), a new lead compound” (J Med Chem, 2007)
Values after ≈ are worked out from the molar mass of the structure shown. Active and inactive are the calls of the source. The rule behind the calls is not given here.

What was measured:
Streptococcus pneumoniae [1] = experiment: Antibacterial activity against levofloxacin-penicillin-resistant Streptococcus pneumoniae SV1 SP3 by microbroth technology; format: functional
Outline: (§1)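 Drug-resistant panel strains (levofloxacin/oxacillin-resistant S. aureus, levofloxacin/penicillin-resistant S. pneumoniae, vancomycin-resistant E. faecalis and E. faecium). Broth microdilution MIC in µg/mL; value reported as MIC90 across the strains of each resistant group.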

Staphylococcus aureus [2] = experiment: Antibacterial activity against Staphylococcus aureus UC76 in po dosed CD1 mouse systemic infection model assessed as mortality after 7 days; format: functional
[3] = Clearance in Sprague-Dawley rat at 10 mg/kg, iv; format: ADME, organism-based; set-up: dose 10 mg/kg, route intravenous; settings: in vivo
Moraxella catarrhalis = experiment: Antibacterial activity against Moraxella catarrhalis by microbroth technology; format: functional
Outline: (§2)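 MIC determined by broth microdilution, reported in µg/mL.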

[4] = AUC in Sprague-Dawley rat at 20 mg/kg, po; format: ADME, organism-based, Plasma; set-up: dose 20 mg/kg, route oral; settings: Sprague-Dawley, plasma
Enterococcus faecium = experiment: Antibacterial activity against vancomycin-resistant Enterococcus faecium by micro-broth technology; format: functional; outline: as §1
Staphylococcus aureus [5] = experiment: Antibacterial activity against levofloxacin-oxacillin-resistant Staphylococcus aureus UC76 SA1 by micro-broth technology; format: functional; outline: as §1
[6] = molecular target: T1, Amine oxidase [flavin-containing] A (Homo sapiens, UniProt P21397); experiment: Inhibition of human recombinant MAOA
T1 sequence (P21397 whole entry): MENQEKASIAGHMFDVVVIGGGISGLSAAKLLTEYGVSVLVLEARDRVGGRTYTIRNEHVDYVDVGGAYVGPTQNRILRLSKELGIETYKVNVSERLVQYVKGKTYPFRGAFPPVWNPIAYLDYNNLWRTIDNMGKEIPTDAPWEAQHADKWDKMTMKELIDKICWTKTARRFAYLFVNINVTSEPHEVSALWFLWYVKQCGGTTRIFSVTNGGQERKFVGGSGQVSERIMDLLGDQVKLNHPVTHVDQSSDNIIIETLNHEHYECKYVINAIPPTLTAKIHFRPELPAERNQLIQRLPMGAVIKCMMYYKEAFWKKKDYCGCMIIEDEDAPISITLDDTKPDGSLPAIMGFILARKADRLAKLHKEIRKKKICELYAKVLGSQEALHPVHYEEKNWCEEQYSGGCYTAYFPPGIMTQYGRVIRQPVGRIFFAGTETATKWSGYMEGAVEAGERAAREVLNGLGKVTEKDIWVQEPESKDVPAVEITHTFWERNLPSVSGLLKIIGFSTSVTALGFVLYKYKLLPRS

[7] = Half life in Sprague-Dawley rat at 20 mg/kg, po; format: ADME, organism-based; set-up: dose 20 mg/kg, route oral; settings: in vivo
[8] = Cmax in Sprague-Dawley rat at 20 mg/kg, po; format: ADME, organism-based; set-up: dose 20 mg/kg, route oral; settings: in vivo
Haemophilus influenzae = experiment: Antibacterial activity against Haemophilus influenzae by micro-broth technology; format: functional; outline: as §2
Enterococcus faecalis = experiment: Antibacterial activity against vancomycin-resistant Enterococcus faecalis MGH2 EF1 by microbroth technology; format: functional; outline: as §1
Escherichia coli = experiment: Inhibition of protein synthesis in Escherichia coli by cell-free transcription-translation assay; format: functional
Outline: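 E. coli cell-free coupled transcription/translation run in microtiter format with a luciferase reporter; luminescence was the read-out for protein synthesis.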

[9] = Bioavailability in Sprague-Dawley rat at 20 mg/kg, po; format: ADME, organism-based; settings: Sprague-Dawley, in vivo
[10] = Volume of distribution at steady state in Sprague-Dawley rat at 10 mg/kg, iv; format: ADME, organism-based; set-up: dose 10 mg/kg, route intravenous; settings: in vivo, read-out: Vdss
Streptococcus pyogenes = experiment: Antibacterial activity against Streptococcus pyogenes C203 by micro-broth technology; format: functional
Rattus norvegicus [11] = experiment: Effect on hematology in Sprague-Dawley rat assessed as decrease in reticulocytes at 200 mg/kg/day after 14 days; format: ADME, organism-based; set-up: scale not given: the % may be the effect or the level left; settings: in vivo, 336 h
Outline: (§3)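 Female Sprague-Dawley rats received vehicle or drug by oral gavage daily for 14 days, at doses of 40-1000 (mg/kg)/day across the studies. End points were moribundity or lethality, hematology (RBC, hemoglobin, hematocrit, reticulocytes), bone marrow M:E ratio and plasma AUC(0-24).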

Rattus norvegicus [12] = experiment: Effect on hematology in Sprague-Dawley rat assessed as increase in hematocrit at 200 mg/kg/day, po after 14 days; format: ADME, organism-based; set-up: route oral; settings: in vivo, 336 h
[13] = AUC (0 to 24 hrs) in Sprague-Dawley rat plasma at 200 mg/kg/day, po after 14 days; format: ADME, organism-based; set-up: dose 200 mg/kg/day, time < 24 hr, route oral; outline: as §3
[14] = AUC (0 to 24 hrs) in Sprague-Dawley rat plasma at 40 mg/kg/day after 14 days; format: ADME, organism-based; set-up: dose 40 mg/kg/day, time < 24 hr; outline: as §3
Rattus norvegicus [15] = experiment: Effect on hematology in Sprague-Dawley rat assessed as decrease in hemoglobin at 200 mg/kg/day, po after 14 days; format: ADME, organism-based; set-up: route oral; scale not given: the % may be the effect or the level left; settings: in vivo, 336 h; outline: as §3
Staphylococcus aureus [16] = experiment: Antibacterial activity against […] in po dosed CD1 mouse systemic infection model assessed as mortality after 7 days; format: functional
Staphylococcus aureus [17] = experiment: Antibacterial activity against methicillin-resistant Staphylococcus aureus SA1417 in po dosed CD1 mouse systemic infection model assessed as mortality after 7 days; format: functional
Streptococcus pneumoniae [18] = experiment: Bactericidal activity against Streptococcus pneumoniae after 48 hrs by time kill study; format: functional, organism-based
Outline: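 Time-kill study: bacteria exposed continuously to drug at 2-16× the MIC and sampled over 48 h to assess eradication.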

Staphylococcus = experiment: Bacteriostatic activity against Staphylococcus after 48 hrs by time kill study; format: functional, organism-based
Rattus norvegicus [19] = experiment: Effect on hematology in Sprague-Dawley rat assessed as decrease in red blood cells at 200 mg/kg/day, po after 14 days; format: ADME, organism-based; set-up: route oral; scale not given: the % may be the effect or the level left; settings: in vivo, 336 h; outline: as §3
Enterococcus = experiment: Bacteriostatic activity against Enterococcus after 48 hrs by time kill study; format: functional, organism-based
Rattus norvegicus [20] = experiment: Toxicity in Sprague-Dawley rat at 1000 mg/kg/day, po after 14 days; format: organism-based; set-up: route oral; settings: in vivo, 336 h; outline: as §3

Row | Structure (SMILES) | MIC90 (Streptococcus pneumoniae [1]) | PD50 (Staphylococcus aureus [2]) | clearance [3] | MIC (Moraxella catarrhalis) | AUC [4] | MIC90 (Enterococcus faecium) | MIC90 (Staphylococcus aureus [5]) | IC50 [6] | half-life [7] | Cmax [8] | MIC (Haemophilus influenzae) | MIC90 (Enterococcus faecalis) | IC50 (Escherichia coli) | bioavailability [9] | Vd [10] | also measured
1 | NC(=O)[C@H]1CN(c2ccc(C3CCS(=O)(=O)CC3)c(F)c2)C(=O)O1 | 2 µg/mL (≈ 5.61 µM) | 2.1 mg/kg | 12.9 mL/min/kg | > 8 µg/mL | 8620 ng·h/mL | 4 µg/mL (≈ 11.2 µM) | 2 µg/mL (≈ 5.61 µM) | 105 µM | 1.58 h | 1880 ng/mL | > 8 µg/mL | 2 µg/mL (≈ 5.61 µM) | 5.89 µM | 40% | 1.11 L/kg | 
2 | CC(=O)NC[C@H]1CN(c2ccc(N3CCOCC3)c(F)c2)C(=O)O1 [LINEZOLID] | 1 µg/mL (≈ 2.96 µM) | 3.1 mg/kg |  |  |  | 4 µg/mL (≈ 11.9 µM) | 4 µg/mL (≈ 11.9 µM) | 53 µM |  |  |  | 2 µg/mL (≈ 5.93 µM) | 3.6 µM |  |  | MIC (Streptococcus pyogenes): 4 µg/mL (≈ 11.9 µM); Activity (Rattus norvegicus [11]): 97%; Activity (Rattus norvegicus [12]): -9%; AUC at 24 h [13]: 666000 ng·h/mL; AUC at 24 h [14]: 105000 ng·h/mL; Activity (Rattus norvegicus [15]): 9%; PD50 (Staphylococcus aureus [16]): 5 mg/kg; PD50 (Staphylococcus aureus [17]): 6.25 mg/kg; Activity (Streptococcus pneumoniae [18]): Active; Activity (Staphylococcus): Active; Activity (Rattus norvegicus [19]): 9%; Activity (Enterococcus): Active; Activity (Rattus norvegicus [20]): Toxic
3 | NC(=O)[C@H]1CN(c2cc(F)c(N3CCOCC3)c(F)c2)C(=O)O1 | 4 µg/mL (≈ 12.2 µM) | 6.7 mg/kg |  | > 8 µg/mL |  | 8 µg/mL (≈ 24.4 µM) | 4 µg/mL (≈ 12.2 µM) | 63 µM |  |  | > 8 µg/mL | 8 µg/mL (≈ 24.4 µM) | 17 µM |  |  | 
4 | NC(=O)[C@H]1CN(c2cc(F)c(C3CC[S+]([O-])CC3)c(F)c2)C(=O)O1 (some centres undefined) | 2 µg/mL (≈ 5.58 µM) | 1.1 mg/kg | 12.8 mL/min/kg | > 8 µg/mL | 15400 ng·h/mL | 2 µg/mL (≈ 5.58 µM) | 2 µg/mL (≈ 5.58 µM) | 355 µM | 2.24 h | 4690 ng/mL | > 8 µg/mL | 2 µg/mL (≈ 5.58 µM) | 3.6 µM | 65% | 0.83 L/kg | 
